Measurements: ChEMBL document CHEMBL1148771, “Design and synthesis of HIV-1 protease inhibitors incorporating oxazolidinones as P2/P2' ligands in pseudosymmetric dipeptide isosteres” (J Med Chem, 2007)
pEC50, pKi: −log10 of the molar value.

Columns and labels:
[1] = Inhibition of HIV1 Protease M3 variant by FRET based assay; design: species or system Human immunodeficiency virus 1
[2] = Inhibition of HIV1 Protease M1 variant by FRET based assay; design: species or system Human immunodeficiency virus 1
[3] = Inhibition of HIV1 Protease M2 variant by FRET based assay; design: species or system Human immunodeficiency virus 1
[4] = tested on: Human immunodeficiency virus 1; assay: Antiviral activity against HIV1 infected MT4 cells by MTT method; type: functional, organism-based; conditions: Human immunodeficiency virus 1, MT4
In short: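 HIV-1 4–3 (100 CCID50) infected MT-4 cells, washed in PBS, seeded at 4 × 10⁴ cells/well in RPMI with 10% FBS. Compound dilutions added in triplicate at 0.5% DMSO final, 5 days at 37 °C, 5% CO₂, mock-infected controls in parallel. MTT added for 4 h, formazan solubilized, absorbance read at 540/690 nm.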

[5] = biological target: Protease (Human immunodeficiency virus 1, UniProt Q9YQ12); assay: Inhibition of Wild type HIV1 Protease by FRET based assay
Chain of Protease (Q9YQ12 whole entry): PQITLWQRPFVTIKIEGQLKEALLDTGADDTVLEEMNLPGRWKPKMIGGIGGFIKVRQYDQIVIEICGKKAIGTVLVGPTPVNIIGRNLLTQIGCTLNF

| Compound | pKi [1] | pKi [2] | pKi [3] | pEC50 [4] | pKi [5] |
| --- | --- | --- | --- | --- | --- |
| CC(C)(C)NC(=O)[C@@H]1C[C@@H]2CCCC[C@@H]2CN1C[C@@H](O)[C@H](Cc1ccccc1)NC(=O)[C@H](CC(N)=O)NC(=O)c1ccc2ccccc2n1 | 7.11 | 7.05 | 8.99 | 8.00 | – |
| CC(C)CN(C[C@@H](O)[C@H](Cc1ccccc1)NC(=O)O[C@H]1CCOC1)S(=O)(=O)c1ccc(N)cc1 | 8.85 | 9.82 | 9.68 | 7.40 | – |
| COC(=O)N[C@H](C(=O)N[C@@H](Cc1ccccc1)C[C@H](O)[C@H](Cc1ccccc1)NC(=O)[C@@H]1CN(c2ccccc2)C(=O)O1)C(C)(C)C | 6.41 | 6.88 | 7.85 | 5.99 | 8.45 |
| Cc1cccc(C)c1OCC(=O)N[C@@H](Cc1ccccc1)C[C@H](O)[C@H](Cc1ccccc1)NC(=O)[C@@H]1CN(c2ccccc2)C(=O)O1 | – | – | – | – | 8.09 |
| CC(=O)c1cccc(N2C[C@@H](C(=O)N[C@@H](Cc3ccccc3)[C@@H](O)C[C@H](Cc3ccccc3)NC(=O)COc3c(C)cccc3C)OC2=O)c1 | – | – | – | – | 7.45 |
| O=C(N[C@@H](Cc1ccccc1)[C@@H](O)CN(Cc1ccc(-c2ccccn2)cc1)NC(=O)[C@@H]1CN(c2ccccc2)C(=O)O1)[C@@H]1CN(c2ccccc2)C(=O)O1 | – | – | – | – | 6.52 |
| CC(=O)c1cccc(N2C[C@@H](C(=O)N[C@@H](Cc3ccccc3)[C@@H](O)CN(Cc3ccc(-c4ccccn4)cc3)NC(=O)[C@@H]3CN(c4cccc(C(C)=O)c4)C(=O)O3)OC2=O)c1 | – | – | – | – | 5.96 |
| CC(=O)N[C@H](C(=O)N[C@@H](Cc1ccccc1)C[C@H](O)[C@H](Cc1ccccc1)NC(=O)[C@@H]1CN(c2ccc(F)c(F)c2)C(=O)O1)C(C)C | 6.55 | 6.77 | 8.41 | 6.44 | 8.67 |
| CC(C)[C@@H](C(=O)N[C@@H](Cc1ccccc1)C[C@H](O)[C@H](Cc1ccccc1)NC(=O)[C@@H]1CN(c2ccccc2)C(=O)O1)N1CCCNC1=O | 6.73 | 6.76 | 7.86 | 5.92 | – |
| Cc1cccc(C)c1OCC(=O)N[C@@H](Cc1ccccc1)[C@@H](O)C[C@H](Cc1ccccc1)NC(=O)[C@H]1CN(c2ccccc2)C(=O)O1 | – | – | – | – | 5.33 |
| CC(=O)N[C@H](C(=O)N[C@@H](Cc1ccccc1)C[C@H](O)[C@H](Cc1ccccc1)NC(=O)[C@@H]1CN(c2ccccc2)C(=O)O1)C(C)C | 6.95 | 7.29 | 8.51 | 6.10 | – |
| CC(=O)c1ccc(N2C[C@@H](C(=O)N[C@@H](Cc3ccccc3)[C@@H](O)C[C@H](Cc3ccccc3)NC(=O)COc3c(C)cccc3C)OC2=O)cc1 | – | – | – | – | 7.40 |
| Cc1cccc(C)c1OCC(=O)N[C@@H](Cc1ccccc1)[C@@H](O)C[C@H](Cc1ccccc1)NC(=O)[C@@H]1CN(c2ccccc2)C(=O)O1 | 6.35 | 6.44 | 7.74 | – | 8.14 |
| CC(=O)N[C@H](C(=O)N[C@@H](Cc1ccccc1)C[C@H](O)[C@H](Cc1ccccc1)NC(=O)[C@@H]1CN(c2cccc(C(C)=O)c2)C(=O)O1)C(C)C | 6.91 | 7.08 | 8.78 | 6.21 | – |
| COC(=O)N[C@H](C(=O)NN(CC(C)C)C[C@H](O)[C@H](Cc1ccccc1)NC(=O)[C@@H]1CN(c2ccccc2)C(=O)O1)C(C)(C)C | 6.26 | 6.64 | 7.41 | – | 8.15 |
| COC(=O)N[C@H](C(=O)N[C@@H](Cc1ccccc1)[C@@H](O)CN(CC(C)C)NC(=O)[C@@H]1CN(c2ccccc2)C(=O)O1)C(C)(C)C | – | – | – | – | 7.97 |
| Cc1cccc(C)c1OCC(=O)N[C@@H](Cc1ccccc1)[C@@H](O)C[C@H](Cc1ccccc1)NC(=O)[C@@H]1CN(c2cccc(C(F)(F)F)c2)C(=O)O1 | – | – | – | – | 7.66 |
| O=C(Cc1ccc2c(c1)OCO2)N[C@@H](Cc1ccccc1)[C@@H](O)C[C@H](Cc1ccccc1)NC(=O)[C@@H]1CN(c2ccccc2)C(=O)O1 | – | – | – | – | 6.18 |
| O=C(N[C@@H](Cc1ccccc1)[C@@H](O)C[C@H](Cc1ccccc1)NC(=O)[C@@H]1CN(c2cccc(C(F)(F)F)c2)C(=O)O1)OCc1cccnc1 | – | – | – | – | 7.39 |
| CC(=O)N[C@H](C(=O)N[C@@H](Cc1ccccc1)C[C@H](O)[C@H](Cc1ccccc1)NC(=O)[C@@H]1CN(c2cccc(C(F)(F)F)c2)C(=O)O1)C(C)C | – | – | – | – | 8.58 |
| COC(=O)N[C@H](C(=O)N[C@@H](Cc1ccccc1)[C@@H](O)CN(Cc1ccc(-c2ccccn2)cc1)NC(=O)[C@@H](NC(=O)OC)C(C)(C)C)C(C)(C)C [ATAZANAVIR] | 9.31 | 9.48 | 11.05 | – | – |
| Cc1cccc(C)c1OCC(=O)N[C@@H](Cc1ccccc1)[C@@H](O)C[C@H](Cc1ccccc1)NC(=O)[C@H](C(C)C)N1CCCNC1=O [LOPINAVIR] | 9.05 | 8.21 | 10.40 | 8.00 | – |
